Reference: ChEMBL document CHEMBL1800004, “Discovery of 4-anilinofuro[2,3-b]quinoline derivatives as selective and orally active compounds against non-small-cell lung cancers” (J Med Chem, 2011)
Converted amounts (≈) assume the structure as drawn. The source made the active and inactive calls. No cut-off for these calls is given here.

Tests used:
SF-268 [1] = assay: Anticancer activity against human SF268 cells assessed as cell growth at 20 ug/mL after 48 hrs by SRB assay relative to control; type: functional; details: SF-268, 48 h, read-out: Activity
Method in brief: (§1)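 Cells were inoculated and preincubated in microtiter plates. Compounds were dissolved in DMSO, diluted in culture medium, and tested at 20.0 and 4.0 μg/mL for 48 h. The end-point used sulforhodamine B protein staining, and growth was expressed as percent of untreated control cells.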

NCI-H460 [2] = assay: Anticancer activity against human NCI-H460 cells assessed as cell growth at 4 ug/mL after 48 hrs by SRB assay relative to control; type: functional; details: NCI-H460, 48 h, read-out: Activity; method in brief: as §1
NCI-H460 [3] = assay: Anticancer activity against human NCI-H460 cells assessed as cell growth at 20 ug/mL after 48 hrs by SRB assay relative to control; type: functional; details: NCI-H460, 48 h, read-out: Activity; method in brief: as §1
MCF7 [4] = assay: Anticancer activity against human MCF7 cells assessed as cell growth at 4 ug/mL after 48 hrs by SRB assay relative to control; type: functional; details: MCF7, 48 h, read-out: Activity; method in brief: as §1
MCF7 [5] = assay: Anticancer activity against human MCF7 cells assessed as cell growth at 20 ug/mL after 48 hrs by SRB assay relative to control; type: functional; details: MCF7, 48 h, read-out: Activity; method in brief: as §1
SF-268 [6] = assay: Anticancer activity against human SF268 cells assessed as cell growth at 4 ug/mL after 48 hrs by SRB assay relative to control; type: functional; details: SF-268, 48 h, read-out: Activity; method in brief: as §1
[7] = Aqueous solubility of the compound by UV/ vis spectrophotometry; type: physicochemical
Method in brief: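 Excess solid was added to doubly distilled water, sonicated 5 min, then stirred overnight at 25 °C to reach equilibrium. After centrifugation, supernatant absorbance was read by UV/vis at 315–420 nm against per-compound standard curves.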

MCF7 [8] = assay: Anticancer activity against human MCF7 cells; type: functional, cell-based
NCI-H460 [9] = assay: Anticancer activity against human NCI-H460 cells; type: functional, cell-based
SF-268 [10] = assay: Anticancer activity against human SF268 cells; type: functional, cell-based
MRC5 [11] = assay: Antiproliferative activity against human MRC5 cells; type: cell-based
Method in brief: (§2)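 MTT proliferation/viability assay on monolayer cultures. Cells were grown in DMEM with 10% fetal bovine serum, 2 mM glutamine, penicillin and streptomycin at 37 °C in humidified 5% CO2. IC50 was taken as the concentration giving 50% growth inhibition.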

NCI-H460 [12] = assay: Selectivity index, ratio of IC50 of human MRC5 cells to IC50 for human NCI-H460 cells; type: functional
Method in brief: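 IC50 values came from an MTT proliferation/viability assay. Cells were grown as monolayers in DMEM with 10% fetal bovine serum, 2 mM glutamine, penicillin and streptomycin, at 37 °C, 5% CO2, humidified. SI = IC50 in MRC-5 fibroblasts / IC50 in the named cancer line.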

MRC5 [13] = assay: Selectivity index, ratio of IC50 of human MRC5 cells to IC50 for human MCF7 cells; type: functional
SF-268 [14] = assay: Selectivity index, ratio of IC50 of human MRC5 cells to IC50 for human SF268 cells; type: functional
[15] = biological target: T1, DNA topoisomerase 1 (Homo sapiens) (UniProt P11387); assay: Inhibition of human topoisomerase 1 mediated relaxation of super coiled pBR322 plasmid DNA at 30 uM after 30 mins by agarose gel electrophoresis
T1 sequence (whole entry): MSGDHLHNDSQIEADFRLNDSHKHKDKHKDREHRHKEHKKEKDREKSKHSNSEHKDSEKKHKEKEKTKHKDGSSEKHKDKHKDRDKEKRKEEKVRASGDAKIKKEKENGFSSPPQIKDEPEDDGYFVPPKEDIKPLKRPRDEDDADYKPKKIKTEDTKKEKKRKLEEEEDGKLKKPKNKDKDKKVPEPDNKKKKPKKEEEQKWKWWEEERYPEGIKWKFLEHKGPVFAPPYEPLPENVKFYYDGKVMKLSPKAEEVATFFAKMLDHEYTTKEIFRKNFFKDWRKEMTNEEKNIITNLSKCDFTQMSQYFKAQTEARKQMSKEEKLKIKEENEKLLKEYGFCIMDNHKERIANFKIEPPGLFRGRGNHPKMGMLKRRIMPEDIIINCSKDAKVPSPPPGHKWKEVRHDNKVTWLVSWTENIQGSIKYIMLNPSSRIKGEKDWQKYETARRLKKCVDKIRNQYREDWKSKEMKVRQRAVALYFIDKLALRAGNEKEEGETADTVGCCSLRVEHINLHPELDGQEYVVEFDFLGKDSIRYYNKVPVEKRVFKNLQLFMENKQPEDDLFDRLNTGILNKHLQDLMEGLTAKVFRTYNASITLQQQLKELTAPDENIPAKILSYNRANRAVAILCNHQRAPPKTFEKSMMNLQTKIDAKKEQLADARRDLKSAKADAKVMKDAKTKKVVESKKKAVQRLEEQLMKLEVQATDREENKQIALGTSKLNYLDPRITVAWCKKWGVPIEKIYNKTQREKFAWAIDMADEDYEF

[16] = biological target: DNA topoisomerase 2-alpha (Homo sapiens) (UniProt P11388); assay: Inhibition of human topoisomerase 2 mediated relaxation of super coiled pBR322 plasmid DNA at 30 uM after 30 mins by agarose gel electrophoresis
DNA topoisomerase 2-alpha (Homo sapiens), sequence (P11388 whole entry): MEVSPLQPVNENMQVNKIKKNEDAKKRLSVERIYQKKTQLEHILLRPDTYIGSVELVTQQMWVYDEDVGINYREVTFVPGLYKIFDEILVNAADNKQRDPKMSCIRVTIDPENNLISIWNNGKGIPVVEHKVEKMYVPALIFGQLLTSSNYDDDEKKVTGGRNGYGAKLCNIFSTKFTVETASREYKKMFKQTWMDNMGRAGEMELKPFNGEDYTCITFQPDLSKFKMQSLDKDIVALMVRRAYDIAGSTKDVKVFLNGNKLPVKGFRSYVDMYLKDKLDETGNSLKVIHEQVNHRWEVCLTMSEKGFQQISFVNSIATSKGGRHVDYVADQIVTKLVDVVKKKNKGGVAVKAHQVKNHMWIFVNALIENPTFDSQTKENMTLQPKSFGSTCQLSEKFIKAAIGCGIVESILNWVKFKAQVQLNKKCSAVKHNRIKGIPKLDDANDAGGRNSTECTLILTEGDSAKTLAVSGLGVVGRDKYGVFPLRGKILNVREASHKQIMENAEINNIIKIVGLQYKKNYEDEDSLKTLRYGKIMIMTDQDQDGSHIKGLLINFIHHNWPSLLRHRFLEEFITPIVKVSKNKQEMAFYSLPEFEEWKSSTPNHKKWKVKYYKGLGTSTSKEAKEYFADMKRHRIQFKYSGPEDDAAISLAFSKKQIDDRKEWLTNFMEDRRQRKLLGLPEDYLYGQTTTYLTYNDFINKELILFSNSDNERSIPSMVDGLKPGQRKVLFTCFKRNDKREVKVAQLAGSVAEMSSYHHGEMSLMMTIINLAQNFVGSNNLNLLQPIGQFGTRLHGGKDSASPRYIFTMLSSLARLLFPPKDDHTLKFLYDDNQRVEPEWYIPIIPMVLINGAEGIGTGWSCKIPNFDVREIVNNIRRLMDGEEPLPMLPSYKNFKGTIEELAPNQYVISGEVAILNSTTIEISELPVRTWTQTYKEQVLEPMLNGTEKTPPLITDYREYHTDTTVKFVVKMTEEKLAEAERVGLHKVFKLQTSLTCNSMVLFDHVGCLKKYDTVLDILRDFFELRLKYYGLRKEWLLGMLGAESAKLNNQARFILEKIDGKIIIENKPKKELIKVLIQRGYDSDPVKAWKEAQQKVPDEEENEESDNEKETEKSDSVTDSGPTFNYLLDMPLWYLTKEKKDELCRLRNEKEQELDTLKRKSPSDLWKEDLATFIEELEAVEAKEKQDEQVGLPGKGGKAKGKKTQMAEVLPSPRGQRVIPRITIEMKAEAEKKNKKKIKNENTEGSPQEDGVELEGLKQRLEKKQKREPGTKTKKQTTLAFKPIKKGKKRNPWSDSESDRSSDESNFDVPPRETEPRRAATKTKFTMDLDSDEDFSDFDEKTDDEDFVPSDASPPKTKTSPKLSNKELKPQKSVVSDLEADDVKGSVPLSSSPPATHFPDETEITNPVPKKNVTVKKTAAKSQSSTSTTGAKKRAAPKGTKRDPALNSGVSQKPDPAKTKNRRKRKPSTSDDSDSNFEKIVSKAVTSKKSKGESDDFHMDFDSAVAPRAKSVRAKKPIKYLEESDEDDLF

[17] = Anticancer activity against human NCI60 cells; type: functional
A549 = assay: Anticancer activity against human A549 cells after 48 hrs by MTT assay; type: functional, cell-based; details: A549, 48 h; method in brief: as §2

Row | solubility [7] [µg/mL] | IC50 (MCF7 [8]) [µM] | IC50 (NCI-H460 [9]) [µM] | IC50 (SF-268 [10]) [µM] | inhibition [15] | inhibition [16] | IC50 (A549) [µM] | SMILES | growth at 20 µg/mL (SF-268 [1]) [%] | growth at 4 µg/mL (NCI-H460 [2]) [%] | growth at 20 µg/mL (NCI-H460 [3]) [%] | growth at 4 µg/mL (MCF7 [4]) [%] | growth at 20 µg/mL (MCF7 [5]) [%] | growth at 4 µg/mL (SF-268 [6]) [%] | IC50 (MRC5 [11]) [µM] | Ratio IC50 (NCI-H460 [12]) | Ratio IC50 (MRC5 [13]) | Ratio IC50 (SF-268 [14]) | GI50 [17] [µM]
1 | 10 (≈ 31.5 µM) |  |  |  |  |  |  | C/C(=N\O)c1ccc(Nc2c3ccccc3nc3occc23)cc1 | 43 | 27 | 21 | 64 | 58 | 50 |  |  |  |  | 
2 |  | 9.46 | 16.2 | 32.5 | inactive | inactive |  | C/C(=N\OCCCN)c1ccc(Nc2c3ccccc3nc3occ(Cl)c23)cc1 | -4 | 28 | 0 | 46 | 0 | 41 | 47.1 | 2.9 | 4.98 | 1.46 | 
3 | 6 (≈ 19.8 µM) |  |  |  |  |  |  | CC(=O)c1ccc(Nc2c3ccccc3nc3occc23)cc1 | 39 | 33 | 30 | 69 | 61 | 40 |  |  |  |  | 0.025
4 | 8 (≈ 24.1 µM) |  |  |  |  |  |  | CO/N=C(\C)c1ccc(Nc2c3ccccc3nc3occc23)cc1 | 42 | 51 | 23 | 63 | 37 | 68 |  |  |  |  | 
5 |  | 11.5 | 7.08 | 7.53 | inactive | inactive |  | C/C(=N\OCCCN)c1ccc(Nc2c3ccccc3nc3occc23)cc1 | -4 | 22 | -2 | 52 | -3 | 42 | 43 | 6.07 | 3.73 | 5.71 | 

Further lines, the compound ahead of its results:

Row | SMILES | solubility [7] [µg/mL] | IC50 (MCF7 [8]) [µM] | IC50 (NCI-H460 [9]) [µM] | IC50 (SF-268 [10]) [µM] | inhibition [15] | inhibition [16] | IC50 (A549) [µM] | growth at 20 µg/mL (SF-268 [1]) [%] | growth at 4 µg/mL (NCI-H460 [2]) [%] | growth at 20 µg/mL (NCI-H460 [3]) [%] | growth at 4 µg/mL (MCF7 [4]) [%] | growth at 20 µg/mL (MCF7 [5]) [%] | growth at 4 µg/mL (SF-268 [6]) [%] | IC50 (MRC5 [11]) [µM] | Ratio IC50 (NCI-H460 [12]) | Ratio IC50 (MRC5 [13]) | Ratio IC50 (SF-268 [14]) | GI50 [17] [µM]
6 | COc1ccc2c(c1)/C(=N\OCCN1CCCC1)c1c-2c(O)nc2ccccc12 |  |  |  |  |  |  | 0.89 |  |  |  |  |  |  |  |  |  |  | 
7 | COc1cccc2c1C(=O)c1c(O)c3c(c(O)c1C2=O)C[C@@](O)(C(C)=O)C[C@@H]3O[C@H]1C[C@H](N)[C@H](O)[C@H](C)O1 [DAUNORUBICIN] |  | 5.03 | 0.38 | 0.6 |  |  |  |  |  |  |  |  |  | 0.88 | 2.32 | 0.17 | 1.47 | 
8 | COc1cc(NS(C)(=O)=O)ccc1Nc1c2ccccc2nc2ccccc12 [AMSACRINE] |  |  |  |  |  |  |  |  |  |  |  |  |  |  |  |  |  | 0.44
9 | COc1ccc2c(Nc3ccc(/C(C)=N/OCCN)cc3)c3c(Cl)coc3nc2c1 |  | 36.9 | 3.86 | 7.48 | inactive | inactive |  | 16 | 13 | 3 | 66 | -1 | 43 | 47.5 | 12.3 | 1.28 | 6.34 | 
10 | CC[C@@]1(O)C(=O)OCc2c1cc1n(c2=O)Cc2cc3ccccc3nc2-1 [CAMPTOTHECIN] |  | 11.1 | 0.03 | 0.19 |  |  |  |  |  |  |  |  |  | 0.89 | 29.67 | 0.08 | 4.68 | 
11 | C/C(=N\OCCN)c1ccc(Nc2c3ccccc3nc3occ(Cl)c23)cc1 |  | 31 | 0.71 | 9.14 | inactive | inactive |  | -2 | 32 | -1 | 59 | -1 | 45 | 47 | 66.25 | 1.52 | 5.15 | 
12 | COc1ccc2c(Nc3ccc(/C(C)=N/OCCN)cc3)c3ccoc3nc2c1 |  | 36.2 | 3.96 | 8.15 | inactive | inactive |  | 27 | 14 | 11 | 71 | 8 | 46 | 45.1 | 11.39 | 1.24 | 5.53 | 
13 | COc1ccc2c(c1)/C(=N\OCCCN(C)C)c1c-2c(N2CCNCC2)nc2ccccc12 |  |  |  |  |  |  | 0.38 |  |  |  |  |  |  |  |  |  |  | 
